Hits are enriched below; roughly 0.72% of the tested compounds scored in any of these assays.
hIAP inh: blocks human intestinal alkaline phosphatase | P09923 | AID 2544 | inhibition, % at 10 µM | purified IAP, CDP-Star luminescence, 30 min | 0.12% of 330,000 active;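 active = inhibition reaching a set limit with compound at 10 µM in the primary screen, cut at about 35% in these data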;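 note: plate controls were DMSO wells with enzyme for no effect and no-enzyme buffer wells for full effect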
Target sequence (P09923 whole entry, looked up): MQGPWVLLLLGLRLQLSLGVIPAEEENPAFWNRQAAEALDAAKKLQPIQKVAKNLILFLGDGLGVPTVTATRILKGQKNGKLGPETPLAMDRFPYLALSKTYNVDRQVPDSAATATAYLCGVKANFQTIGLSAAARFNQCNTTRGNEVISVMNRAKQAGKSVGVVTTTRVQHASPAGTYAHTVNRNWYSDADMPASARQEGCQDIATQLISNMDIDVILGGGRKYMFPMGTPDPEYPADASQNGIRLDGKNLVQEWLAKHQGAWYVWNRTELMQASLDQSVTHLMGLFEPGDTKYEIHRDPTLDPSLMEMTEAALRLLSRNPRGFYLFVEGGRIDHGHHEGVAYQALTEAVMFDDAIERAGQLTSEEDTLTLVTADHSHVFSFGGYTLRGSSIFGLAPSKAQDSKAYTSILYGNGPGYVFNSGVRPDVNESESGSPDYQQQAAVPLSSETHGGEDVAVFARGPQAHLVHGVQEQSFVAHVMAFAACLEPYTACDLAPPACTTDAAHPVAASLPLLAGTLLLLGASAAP
bIAP activator: intestinal alkaline phosphatase (bovine) activation. activation factor at 20 µM. 0.17% of 200,000 active. purified bovine IAP, CDP-star luminescence, 30 min; stronger effect = higher value; fold of DMSO-control signal, blank-subtracted;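 active = activation factor of 2 or more at 20 µM, a signal rise over negative controls twice the positive control's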
mIAP inh: mouse IAP inhibition; AID 2806; 0.2% of 330,000 active; inhibition, % at 10 µM; purified mouse IAP, CDP-Star luminescence, 30 min;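 active = inhibition of at least 40% at 10 µM in the primary screen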;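 note: plate controls were DMSO with enzyme for no effect and no enzyme wells for full effect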
mIAP activ: increases mouse intestinal alkaline phosphatase activity. activation factor at 10 µM. 0.24% of 330,000 active. muIAP, CDP-Star luminescence, 30 min; stronger effect = higher value; 1 = vehicle-only enzyme signal, 0 = enzyme-free wells;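 active = activation factor of at least 2 at 20 µM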
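Assay system: mouse IAP enzyme; Reagent: CDP-Star chemiluminescent phosphatase substrate; Compound: DMSO-dissolved test compounds; Incubation: 30 min, room temperature; Technique: luminescence from enzymatic CDP-Star hydrolysis; Controls: DMSO-only wells and no-enzyme negative control.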
hIAP act: increases human intestinal alkaline phosphatase activity | P09923 | purified human IAP, CDP-Star luminescence, 30 min; stronger effect = higher value; 1 = vehicle-only enzyme, 0 = enzyme-free background | activation factor at 10 µM | 0.16% of 330,000 active | AID 2524;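 active = activation factor of the enzyme at least 2-fold when tested at 20 µM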
bIAP inh: blocks bovine intestinal alkaline phosphatase activity; purified bovine IAP, CDP-star luminescence, 30 min; inhibition, % at 20 µM; 190,000 tested, under 10 active;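 active = over 50% inhibition of intestinal alkaline phosphatase at 20 µM in the single-dose screen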
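System: purified bovine intestinal alkaline phosphatase (IAP) enzyme; Input: IAP diluted 1/65,000,000 in the well; Measured by: CDP-star luminescence signal; Compound dosing: 20 µM single dose; Incubation: 30 min reaction at room temperature.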
mIAP inh conf: mouse IAP inhibition confirmation; shares compounds with mIAP inh; purified mouse IAP, CDP-Star luminescence, 30 min; inhibition, % at 10 µM; 4.7% of 11,000 active;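 active = inhibition of at least 40% at 10 µM in either of the two replicates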;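 note: plate controls were DMSO wells with enzyme for no effect and buffer wells lacking enzyme for full effect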
* hit, by the source's call.

Results for COc1ccc(NC(=O)CN(C)C(=O)C2=COCCO2)cc1 ?
hIAP inh: -5; mIAP inh: 6; mIAP activ: 0.94; hIAP act: 1.1

How did CCOC(=O)CSC1=Nc2ccccc2C2=NC(CC(=O)NCc3ccc4c(c3)OCO4)C(=O)N12 (centres undefined) do in these assays?
hIAP inh: 20; bIAP activator: 1; mIAP inh: 44*; mIAP activ: 0.56; hIAP act: 0.8; bIAP inh: -2; mIAP inh conf: 59*

Results for CC(=O)Nc1ccc(S(=O)(=O)NCC(CCC(=O)O)C(F)(F)F)cc1 (centres undefined) ?
hIAP inh: -15; bIAP activator: 1; mIAP inh: -8; mIAP activ: 1.1; hIAP act: 1.2; bIAP inh: -1

What do the screens show for `Cc1nc(N)sc1-c1csc(Nc2cccc(C(=O)O)c2)n1`?
hIAP inh: 10; mIAP inh: 52*; mIAP activ: 0.48; hIAP act: 0.9; mIAP inh conf: 54*

Results for O=C1C=C(O)c2c(O)cc(O)c(O)c2C1=O ?
hIAP inh: 17; mIAP inh: 69*; mIAP activ: 0.31; hIAP act: 0.83; mIAP inh conf: 55*

What do the screens show for `O=C(NCc1ccc2c(c1)OCO2)Nc1cccc(Cl)c1`?
hIAP inh: -10; mIAP inh: -92; mIAP activ: 1.9; hIAP act: 1.1

Results for Cc1ccc(C2=NC(=O)/C(=C/c3cc(O)c(O)c(Br)c3)S2)cc1 ?
hIAP inh: 14; bIAP activator: 0.7; mIAP inh: 53*; mIAP activ: 0.47; hIAP act: 0.86; bIAP inh: 29; mIAP inh conf: 60*

Results for N=C1/C(=C\c2ccc(SCc3ccco3)o2)C(=O)N=C2SC=NN12 ?
hIAP inh: -2; bIAP activator: 0.9; mIAP inh: 69*; mIAP activ: 0.31; hIAP act: 1; bIAP inh: 6; mIAP inh conf: 76*

What do the screens show for `Cc1ccc(/C=C2/SC(=O)NC2=S)o1`?
hIAP inh: -8; bIAP activator: 0.8; mIAP inh: 45*; mIAP activ: 0.55; hIAP act: 1.1; bIAP inh: 24; mIAP inh conf: 63*

Results for Cc1ccc(SCc2nc3ccccc3[nH]2)cc1 ?
hIAP inh: -8; bIAP activator: 1; mIAP inh: 2; mIAP activ: 0.98; hIAP act: 1.1; bIAP inh: -4

How did C[C@@H]1O[C@@H](Oc2c(-c3cc(O)c(O)c(O)c3)oc3cc(O)cc(O)c3c2=O)[C@H](O)[C@H](O)[C@H]1O do in these assays?
hIAP inh: -11; bIAP activator: 1.1; mIAP inh: 13; mIAP activ: 0.87; hIAP act: 1.1; bIAP inh: -15

How did COc1ccccc1CNc1ncc(-c2ccccc2)n1C do in these assays?
hIAP inh: -31; mIAP inh: 2; mIAP activ: 0.97; hIAP act: 1.3

What do the screens show for `N#C/C(=C\c1ccc(O)c(O)c1)C(=O)Nc1cccc2ncccc12`?
hIAP inh: 32; mIAP inh: 66*; mIAP activ: 0.34; hIAP act: 0.68; mIAP inh conf: 76*

Results for Cc1ccc(NC(=O)CSC2=NCCN2)cc1 ?
hIAP inh: -12; bIAP activator: 0.9; mIAP inh: -13; mIAP activ: 1.1; hIAP act: 1.1; bIAP inh: 12

How did CC(NC(=O)CCNS(=O)(=O)c1ccccc1)c1ccccc1 (centres undefined) do in these assays?
hIAP inh: -19; mIAP inh: 5; mIAP activ: 0.95; hIAP act: 1.2

Results for O=C(Nc1ccc(OC(F)F)cc1)Nc1cccc(C(F)(F)F)c1 ?
hIAP inh: -20; bIAP activator: 0.9; mIAP inh: -222; mIAP activ: 3.2*; hIAP act: 1.2; bIAP inh: 12; mIAP inh conf: -99

Screening data deposited in PubChem by Sanford-Burnham Center for Chemical Genomics.
